Converted amounts (≈) assume the structure as drawn.
Experiments:
Assay type in all cases: functional
Acinetobacter baumannii [1] = experiment: Antimicrobial activity against Acinetobacter baumannii isolate 25 harboring GyrA Ser83-Leu mutation at pH 5.8
Summary of the method: (§1)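 MIC by agar dilution on Mueller-Hinton agar acidified to pH 5.8 with HCl before antibiotic-containing plates were poured. Agar pH was rechecked once the agar had solidified. Isolates had characterized gyrA/parC genes. Plates for both drugs were made the same day from fresh media, and MICs were read in parallel with the standard-pH set.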

Acinetobacter baumannii [2] = experiment: Antimicrobial activity against Acinetobacter baumannii isolate 18 at pH 7.2
Summary of the method: (§2)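 MIC by agar dilution on Mueller-Hinton agar under standard conditions (pH 7.2), against isolates with characterized gyrA/parC genes. Agar pH was checked after solidifying. Plates for both drugs were prepared the same day from freshly made media, and MICs were determined simultaneously with the pH 5.8 set.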

Acinetobacter baumannii [3] = experiment: Antimicrobial activity against Acinetobacter baumannii isolate 19 harboring GyrA Ser83-Leu mutation at pH 5.8; summary of the method: as §1
Acinetobacter baumannii [4] = experiment: Antimicrobial activity against Acinetobacter baumannii isolate 18 at pH 5.8; summary of the method: as §1
Acinetobacter baumannii [5] = experiment: Antimicrobial activity against Acinetobacter baumannii isolate 53 harboring GyrA Ser83-Leu and ParC Ser80-Leu mutation at pH 7.2
Summary of the method: (§3)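 Agar dilution MIC on Mueller-Hinton agar. For the acidic condition, HCl was added to bring the agar to pH 5.8 before pouring the antibiotic plates, and the pH was checked after the agar set. The standard condition was pH 7.2. Both drugs' plates were made the same day from fresh medium, and MICs were read at the same time.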

Acinetobacter baumannii [6] = experiment: Antimicrobial activity against Acinetobacter baumannii isolate 4 at pH 7.2; summary of the method: as §3
Acinetobacter baumannii [7] = experiment: Antimicrobial activity against Acinetobacter baumannii isolate 5 at pH 5.8; summary of the method: as §3
Acinetobacter baumannii [8] = experiment: Antimicrobial activity against Acinetobacter baumannii isolate 58 harboring GyrA Ser83-Leu and ParC Ser80-Leu mutation at pH 5.8
Summary of the method: (§4)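 Agar dilution MIC on Mueller-Hinton agar acidified to pH 5.8 with HCl before the antibiotic-containing plates were poured. Agar pH was checked after solidifying. Plates were made the same day from fresh medium. Both fluoroquinolones were tested simultaneously against A. baumannii isolates with characterized gyrA/parC genes. MICs are in μg/ml.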

Acinetobacter baumannii [9] = experiment: Antimicrobial activity against Acinetobacter baumannii isolate 50 harboring GyrA Ser83-Leu and ParC Ser80-Leu mutation at pH 5.8; summary of the method: as §3
Acinetobacter baumannii [10] = experiment: Antimicrobial activity against Acinetobacter baumannii isolate 38 harboring GyrA Ser83-Leu mutation at pH 7.2; summary of the method: as §3
Acinetobacter baumannii [11] = experiment: Antimicrobial activity against Acinetobacter baumannii isolate 40 harboring GyrA Ser83-Leu mutation at pH 5.8; summary of the method: as §3
Acinetobacter baumannii [12] = experiment: Antimicrobial activity against Acinetobacter baumannii isolate 37 harboring GyrA Ser83-Leu mutation at pH 5.8; summary of the method: as §3
Acinetobacter baumannii [13] = experiment: Antimicrobial activity against Acinetobacter baumannii isolate 30 harboring GyrA Ser83-Leu mutation at pH 5.8; summary of the method: as §1
Acinetobacter baumannii [14] = experiment: Antimicrobial activity against Acinetobacter baumannii isolate 13 at pH 7.2; summary of the method: as §2
Acinetobacter baumannii [15] = experiment: Antimicrobial activity against Acinetobacter baumannii isolate 12 at pH 5.8; summary of the method: as §1
Acinetobacter baumannii [16] = experiment: Antimicrobial activity against Acinetobacter baumannii isolate 39 harboring GyrA Ser83-Leu mutation at pH 5.8; summary of the method: as §3
Acinetobacter baumannii [17] = experiment: Antimicrobial activity against Acinetobacter baumannii isolate 64 harboring GyrA Ser83-Leu and ParC Ser80-Leu mutation at pH 7.2
Summary of the method: (§5)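 Agar dilution MIC on Mueller-Hinton agar under standard conditions (pH 7.2). Antibiotic-containing plates were made the same day from freshly prepared medium. Agar pH was checked after solidifying. Both fluoroquinolones were tested simultaneously against A. baumannii isolates with characterized gyrA/parC genes. MICs are in μg/ml.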

Acinetobacter baumannii [18] = experiment: Antimicrobial activity against Acinetobacter baumannii isolate 10 at pH 7.2; summary of the method: as §2
Acinetobacter baumannii [19] = experiment: Antimicrobial activity against Acinetobacter baumannii isolate 8 at pH 5.8; summary of the method: as §4
Acinetobacter baumannii [20] = experiment: Antimicrobial activity against Acinetobacter baumannii isolate 60 harboring GyrA Ser83-Leu and ParC Ser80-Leu mutation at pH 7.2; summary of the method: as §5
Acinetobacter baumannii [21] = experiment: Antimicrobial activity against Acinetobacter baumannii isolate 2 at pH 7.2; summary of the method: as §2
Acinetobacter baumannii [22] = experiment: Antimicrobial activity against Acinetobacter baumannii isolate 65 harboring GyrA Ser83-Leu and ParC Ser80-Leu mutation at pH 5.8; summary of the method: as §4
Acinetobacter baumannii [23] = experiment: Antimicrobial activity against Acinetobacter baumannii isolate 33 harboring GyrA Ser83-Leu mutation at pH 5.8; summary of the method: as §3
Acinetobacter baumannii [24] = experiment: Antimicrobial activity against Acinetobacter baumannii isolate 2 at pH 5.8; summary of the method: as §1
Acinetobacter baumannii [25] = experiment: Antimicrobial activity against Acinetobacter baumannii isolate 13 at pH 5.8; summary of the method: as §1
Acinetobacter baumannii [26] = experiment: Antimicrobial activity against Acinetobacter baumannii isolate 66 harboring GyrA Ser83-Leu mutation at pH 7.2; summary of the method: as §5
Acinetobacter baumannii [27] = experiment: Antimicrobial activity against Acinetobacter baumannii isolate 48 harboring GyrA Ser83-Leu and ParC Ser80-Leu mutation at pH 7.2; summary of the method: as §3
Acinetobacter baumannii [28] = experiment: Antimicrobial activity against Acinetobacter baumannii isolate 6 at pH 5.8; summary of the method: as §4
Acinetobacter baumannii [29] = experiment: Antimicrobial activity against Acinetobacter baumannii isolate 14 at pH 7.2; summary of the method: as §2
Acinetobacter baumannii [30] = experiment: Antimicrobial activity against Acinetobacter baumannii isolate 46 harboring GyrA Ser83-Leu and ParC Ser80-Leu mutation at pH 5.8; summary of the method: as §3
Acinetobacter baumannii [31] = experiment: Antimicrobial activity against Acinetobacter baumannii isolate 38 harboring GyrA Ser83-Leu mutation at pH 5.8; summary of the method: as §3
Acinetobacter baumannii [32] = experiment: Antimicrobial activity against Acinetobacter baumannii isolate 17 at pH 5.8; summary of the method: as §1
Acinetobacter baumannii [33] = experiment: Antimicrobial activity against Acinetobacter baumannii isolate 12 at pH 7.2; summary of the method: as §2
Acinetobacter baumannii [34] = experiment: Antimicrobial activity against Acinetobacter baumannii isolate 34 harboring GyrA Ser83-Leu mutation at pH 5.8; summary of the method: as §3
Acinetobacter baumannii [35] = experiment: Antimicrobial activity against Acinetobacter baumannii isolate 33 harboring GyrA Ser83-Leu mutation at pH 7.2; summary of the method: as §3
Acinetobacter baumannii [36] = experiment: Antimicrobial activity against Acinetobacter baumannii isolate 6 at pH 7.2; summary of the method: as §5
Acinetobacter baumannii [37] = experiment: Antimicrobial activity against Acinetobacter baumannii isolate 24 harboring GyrA Ser83-Leu mutation at pH 7.2; summary of the method: as §2
Acinetobacter baumannii [38] = experiment: Antimicrobial activity against Acinetobacter baumannii isolate 27 harboring GyrA Ser83-Leu mutation at pH 5.8; summary of the method: as §1
Acinetobacter baumannii [39] = experiment: Antimicrobial activity against Acinetobacter baumannii isolate 22 harboring GyrA Ser83-Leu mutation at pH 5.8; summary of the method: as §1
Acinetobacter baumannii [40] = experiment: Antimicrobial activity against Acinetobacter baumannii isolate 57 harboring GyrA Ser83-Leu and ParC Ser80-Phe mutation at pH 7.2; summary of the method: as §5
Acinetobacter baumannii [41] = experiment: Antimicrobial activity against Acinetobacter baumannii isolate 31 harboring GyrA Ser83-Leu mutation at pH 7.2; summary of the method: as §2
Acinetobacter baumannii [42] = experiment: Antimicrobial activity against Acinetobacter baumannii isolate 22 harboring GyrA Ser83-Leu mutation at pH 7.2; summary of the method: as §2
Acinetobacter baumannii [43] = experiment: Antimicrobial activity against Acinetobacter baumannii isolate 16 at pH 7.2; summary of the method: as §2
Acinetobacter baumannii [44] = experiment: Antimicrobial activity against Acinetobacter baumannii isolate 50 harboring GyrA Ser83-Leu and ParC Ser80-Leu mutation at pH 7.2; summary of the method: as §3

Structure (SMILES): O=C(O)c1cn(C2CC2)c2cc(N3CCNCC3)c(F)cc2c1=O [CIPROFLOXACIN]
- MIC (Acinetobacter baumannii [1]): 32 µg/mL (≈ 96.6 µM)
- MIC (Acinetobacter baumannii [2]): 1 µg/mL (≈ 3.02 µM)
- MIC (Acinetobacter baumannii [3]): 4 µg/mL (≈ 12.1 µM)
- MIC (Acinetobacter baumannii [4]): 8 µg/mL (≈ 24.1 µM)
- MIC (Acinetobacter baumannii [5]): 128 µg/mL (≈ 386 µM)
- MIC (Acinetobacter baumannii [6]): 0.12 µg/mL (≈ 0.362 µM)
- MIC (Acinetobacter baumannii [7]): 2 µg/mL (≈ 6.04 µM)
- MIC (Acinetobacter baumannii [8]): > 128 µg/mL
- MIC (Acinetobacter baumannii [9]): > 128 µg/mL
- MIC (Acinetobacter baumannii [10]): 32 µg/mL (≈ 96.6 µM)
- MIC (Acinetobacter baumannii [11]): > 128 µg/mL
- MIC (Acinetobacter baumannii [12]): 128 µg/mL (≈ 386 µM)
- MIC (Acinetobacter baumannii [13]): 32 µg/mL (≈ 96.6 µM)
- MIC (Acinetobacter baumannii [14]): 0.5 µg/mL (≈ 1.51 µM)
- MIC (Acinetobacter baumannii [15]): 2 µg/mL (≈ 6.04 µM)
- MIC (Acinetobacter baumannii [16]): > 128 µg/mL
- MIC (Acinetobacter baumannii [17]): > 128 µg/mL
- MIC (Acinetobacter baumannii [18]): 0.25 µg/mL (≈ 0.754 µM)
- MIC (Acinetobacter baumannii [19]): 2 µg/mL (≈ 6.04 µM)
- MIC (Acinetobacter baumannii [20]): 128 µg/mL (≈ 386 µM)
- MIC (Acinetobacter baumannii [21]): 0.06 µg/mL (≈ 0.181 µM)
- MIC (Acinetobacter baumannii [22]): > 128 µg/mL
- MIC (Acinetobacter baumannii [23]): 128 µg/mL (≈ 386 µM)
- MIC (Acinetobacter baumannii [24]): 2 µg/mL (≈ 6.04 µM)
- MIC (Acinetobacter baumannii [25]): 4 µg/mL (≈ 12.1 µM)
- MIC (Acinetobacter baumannii [26]): 32 µg/mL (≈ 96.6 µM)
- MIC (Acinetobacter baumannii [27]): 128 µg/mL (≈ 386 µM)
- MIC (Acinetobacter baumannii [28]): 2 µg/mL (≈ 6.04 µM)
- MIC (Acinetobacter baumannii [29]): 0.5 µg/mL (≈ 1.51 µM)
- MIC (Acinetobacter baumannii [30]): > 128 µg/mL
- MIC (Acinetobacter baumannii [31]): 128 µg/mL (≈ 386 µM)
- MIC (Acinetobacter baumannii [32]): 4 µg/mL (≈ 12.1 µM)
- MIC (Acinetobacter baumannii [33]): 0.5 µg/mL (≈ 1.51 µM)
- MIC (Acinetobacter baumannii [34]): 128 µg/mL (≈ 386 µM)
- MIC (Acinetobacter baumannii [35]): 8 µg/mL (≈ 24.1 µM)
- MIC (Acinetobacter baumannii [36]): 0.12 µg/mL (≈ 0.362 µM)
- MIC (Acinetobacter baumannii [37]): 4 µg/mL (≈ 12.1 µM)
- MIC (Acinetobacter baumannii [38]): 32 µg/mL (≈ 96.6 µM)
- MIC (Acinetobacter baumannii [39]): 32 µg/mL (≈ 96.6 µM)
- MIC (Acinetobacter baumannii [40]): 128 µg/mL (≈ 386 µM)
- MIC (Acinetobacter baumannii [41]): 8 µg/mL (≈ 24.1 µM)
- MIC (Acinetobacter baumannii [42]): 4 µg/mL (≈ 12.1 µM)
- MIC (Acinetobacter baumannii [43]): 1 µg/mL (≈ 3.02 µM)
- MIC (Acinetobacter baumannii [44]): 128 µg/mL (≈ 386 µM)
